Data reported in ChEMBL document CHEMBL1132142, “Extension of the polyanionic cosalane pharmacophore as a strategy for increasing anti-HIV potency” (J Med Chem, 1999).

How the values were obtained:
CD4+ve Th [1] = experiment: Compound was tested for binding of the gp120 (strain IIIb)to the CD4+ T-cell lines at 0.73 uM; format: functional
Method in brief: (§1)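 Recombinant gp120 (strain IIIB) binding to MT-4 (CD4+ T-cell) cells was measured at each listed concentration. Read-out was % positive cells and % inhibition, alongside an isotype mAb control.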

CD4+ve Th [2] = experiment: Compound was tested for binding of the gp120 (strain IIIb)to the CD4+ T-cell lines at 18 uM; format: functional; method in brief: as §1
CD4+ve Th [3] = experiment: Compound was tested for binding of the gp120 (strain IIIb)to the CD4+ T-cell lines at 3.7 uM; format: functional; method in brief: as §1
CD4+ve Th [4] = experiment: Compound was tested for binding of the gp120 (strain IIIb)to the CD4+ T-cell lines at 92 uM; format: functional; method in brief: as §1
CEM-SS [5] = experiment: The compound was evaluated for cytotoxicity in CEM-SS cells; format: functional, Homo sapiens
Method in brief: (§2)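 Uninfected cells (CEM-SS or MT-4, per line) were incubated with the drug in a microtiter XTT assay. Viability was expressed as percent of the uninfected drug-free control. CC50 is the concentration causing 50% cell death. Triplicates were run per plate on two sister plates, and the two plate values were averaged.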

CEM-SS [6] = experiment: The compound was evaluated for inhibition of cytopathic effect of HIV-1 RF in CEM-SS cells; format: functional, cell-based, Homo sapiens
Method in brief: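 XTT-based microtiter cytoprotection assay measuring protection from HIV-1-induced cytopathic effect, read as percent of the uninfected drug-free control. EC50 is the concentration giving 50% protection in infected cultures. Results were confirmed by cell-free supernatant reverse transcriptase and p24 levels. Each plate was run in triplicate, and the EC50 values from two sister plates were averaged.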

MT4 [7] = experiment: The compound was evaluated for cytotoxicity in MT-4 cells; format: functional, Homo sapiens; method in brief: as §2
MT4 [8] = experiment: The compound was evaluated for inhibition of cytopathic effect of HIV-1 IIIB in MT-4 cells; format: functional, cell-based, Homo sapiens
MT4 [9] = experiment: (§3) Compound was tested for binding of the mAb (NEA9305) to the V3 loo[p of gp120, expressed on HIV-1 infected MT-4 cells at 92 uM; format: functional, Homo sapiens
Method in brief: (§4)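 Binding of mAb NEA9305 to the gp120 V3 loop expressed on HIV-1-infected MT-4 cells was measured at each listed concentration. Results were given as % positive cells and % inhibition, with an isotype mAb control.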

MT4 [10] = experiment: (§5) Compound was tested for binding of the mAb (NEA9305) to the V3 loo[p of gp120, expressed ion HIV-1 infected MT-4 cells at 3.7 uM; format: functional; conditions: Homo sapiens; method in brief: as §4
MT4 [11] = experiment: (§6) Compound was tested for binding of the mAb (NEA9305) to the V3 loo[p of gp120, expressed on HIV-1 infected MT-4 cells at 0.73 uM; format: functional; conditions: Homo sapiens; method in brief: as §4
MT4 [12] = experiment: as §3; format: functional; conditions: Homo sapiens; method in brief: as §4
MT4 [13] = experiment: (§7) Compound was tested for binding of the mAb (NEA9305) to the V3 loo[p of gp120, expressed on HIV-1 infected MT-4 cells at 18 uM; format: functional, Homo sapiens; method in brief: as §4
MT4 [14] = experiment: as §5; format: functional, Homo sapiens; method in brief: as §4
MT4 [15] = experiment: as §6; format: functional, Homo sapiens; method in brief: as §4
MT4 [16] = experiment: as §7; format: functional; conditions: Homo sapiens; method in brief: as §4
CD4+ve Th [17] = experiment: Compound was tested for binding of the gp120 (strain IIIb)to the CD4+ T-cell lines at 0.65 uM; format: functional; method in brief: as §1
CD4+ve Th [18] = experiment: Compound was tested for binding of the gp120 (strain IIIb)to the CD4+ T-cell lines at 16 uM; format: functional; method in brief: as §1
CD4+ve Th [19] = experiment: Compound was tested for binding of the gp120 (strain IIIb)to the CD4+ T-cell lines at 3.2 uM; format: functional; method in brief: as §1
CD4+ve Th [20] = experiment: Compound was tested for binding of the gp120 (strain IIIb)to the CD4+ T-cell lines at 81 uM; format: functional; method in brief: as §1
MT4 [21] = experiment: The compound was evaluated for inhibition of cytopathic effect of HIV-2ROD in MT-4 cells; format: functional, cell-based, Homo sapiens; conditions: mt4
MT4 [22] = experiment: Compound was tested for binding of the mAb (NEA9305) to the V3 loo[p of gp120, expressed on HIV-1 infected MT-4 cells at 81 uM; format: functional, Homo sapiens; method in brief: as §4
MT4 [23] = experiment: Compound was tested for binding of the mAb (NEA9305) to the V3 loo[p of gp120, expressed on HIV-1 infected MT-4 cells at 16 uM; format: functional, Homo sapiens; method in brief: as §4
MT4 [24] = experiment: Compound was tested for binding of the mAb (NEA9305) to the V3 loo[p of gp120, expressed on HIV-1 infected MT-4 cells at 0.65 uM; format: functional, Homo sapiens; method in brief: as §4
MT4 [25] = experiment: Compound was tested for binding of the mAb (NEA9305) to the V3 loo[p of gp120, expressed ion HIV-1 infected MT-4 cells at 3.2 uM; format: functional, Homo sapiens; method in brief: as §4

Work on `CC(C)CCCC(C)[C@H]1CC[C@H]2[C@@H]3CCC4C[C@@H](CCC=C(c5cc(Cl)c(OCc6ccc(C(=O)O)cc6)c(C(=O)O)c5)c5cc(Cl)c(OCc6ccc(C(=O)O)cc6)c(C(=O)O)c5)CC[C@]4(C)[C@H]3CC[C@]12C` (some centres not stated) yielded a Positive cells (CD4+ve Th [1]) of 88.2%, an inhibition at 0.73 µM (CD4+ve Th [1]) of 9% and a Positive cells (CD4+ve Th [2]) of 8.3%. For the same compound, the inhibition at 18 µM (CD4+ve Th [2]) was 98%, the Positive cells (CD4+ve Th [3]) was 25.3% and the inhibition at 3.7 µM (CD4+ve Th [3]) was 79%. The Positive cells (CD4+ve Th [4]) was 6.8%, the inhibition at 92 µM (CD4+ve Th [4]) was 99% and the Cytotoxicity (CEM-SS [5]) was 72 µM. For the same compound, the EC50 (CEM-SS [6]; Homo sapiens, CEM-SS) was 500 nM, the Cytotoxicity (MT4 [7]) was 88 µM and the EC50 (MT4 [8]; Homo sapiens, MT4) was 1700 nM. For the same compound, the Positive cells (MT4 [9]) was 23.8%, the inhibition at 3.7 µM (MT4 [10]) was 16% and the inhibition at 0.73 µM (MT4 [11]) was 3%. For the same compound, the inhibition at 92 µM (MT4 [12]) was 76%, the Positive cells (MT4 [13]) was 34.4% and the Positive cells (MT4 [14]) was 58.4%. It also gave a Positive cells (MT4 [15]) of 65.9% and an inhibition at 18 µM (MT4 [16]) of 58%.
With `CC(C)CCCC(C)[C@H]1CC[C@H]2[C@@H]3CCC4C[C@@H](CCC=C(c5cc(Cl)c(OCc6ccc(C(=O)[O-])cc6)c(C(=O)[O-])c5)c5cc(Cl)c(OCc6ccc(C(=O)[O-])cc6)c(C(=O)[O-])c5)CC[C@]4(C)[C@H]3CC[C@]12C.[Na+].[Na+].[Na+].[Na+]` (some centres not stated) the Positive cells (CD4+ve Th [17]) was 76.2%, the inhibition at 0.65 µM (CD4+ve Th [17]) was 22% and the Positive cells (CD4+ve Th [18]) was 6.9%. It also gave an inhibition at 16 µM (CD4+ve Th [18]) of 99%, a Positive cells (CD4+ve Th [19]) of 19.9% and an inhibition at 3.2 µM (CD4+ve Th [19]) of 82%. For the same compound, the Positive cells (CD4+ve Th [20]) was 7.8%, the inhibition at 81 µM (CD4+ve Th [20]) was 98% and the Cytotoxicity (CEM-SS [5]) was 76 µM. It also gave an EC50 (CEM-SS [6]; cem-ss) of 800 nM, a Cytotoxicity (MT4 [7]) of 95 µM and an EC50 (MT4 [8]; mt4) of 1400 nM. It also gave an EC50 (MT4 [21]) of 22000 nM, a Positive cells (MT4 [22]) of 26.9% and a Positive cells (MT4 [23]) of 33.6%. The Positive cells (MT4 [24]) was 66.6% and the Positive cells (MT4 [25]) was 60.9%.
